From ChEMBL document CHEMBL4808161, “Structure-Activity Relationship Study of Amidobenzimidazole Analogues Leading to Potent and Systemically Administrable Stimulator of Interferon Gene (STING) Agonists” (J Med Chem, 2021)
Values belong to the compound of their own block, whether it stands above or below them. Calls of active or inactive are those of the source. The calls are words filed in the database; no cut-off is given here.

What was measured:
CT26 = assay: Antitumor activity against mouse CT26 cells inoculated in BALB/c mouse assessed as inhibition of tumor growth IT(Intratumoral) administered on day 1,4 and 7 post inoculation; settings: time 7.0 day
[1] = molecular target: T1, Stimulator of interferon genes protein (Homo sapiens, UniProt Q86WV6); assay: Agonist activity at wild type human STING expressed in baculovirus infected Sf21 insect cells
[2] = molecular target: Stimulator of interferon genes protein (Homo sapiens, UniProt Q86WV6, G230A/R293Q/R71H); assay: Agonist activity at human STING HAQ expressed in baculovirus infected Sf21 insect cells
[3] = molecular target: T2, Stimulator of interferon genes protein (Mus musculus) (UniProt Q3TBT3); assay: Activation of mouse STING expressed in RAW-Lucia ISG cells at 50 uM incubated for 24 hrs by QUANTI-Luc luciferase reporter gene assay relative to control; settings: filed as activator
T2 sequence (whole entry): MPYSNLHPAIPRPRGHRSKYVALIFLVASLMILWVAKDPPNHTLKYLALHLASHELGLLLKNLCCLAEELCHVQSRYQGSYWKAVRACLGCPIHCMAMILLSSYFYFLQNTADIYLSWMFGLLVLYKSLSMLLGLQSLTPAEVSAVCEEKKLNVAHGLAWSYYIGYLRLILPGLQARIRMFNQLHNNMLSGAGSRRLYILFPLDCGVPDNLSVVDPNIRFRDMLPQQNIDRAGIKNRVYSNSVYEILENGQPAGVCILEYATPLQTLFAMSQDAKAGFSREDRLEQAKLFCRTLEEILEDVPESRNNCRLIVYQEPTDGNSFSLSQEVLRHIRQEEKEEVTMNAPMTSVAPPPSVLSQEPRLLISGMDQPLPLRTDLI

[4] = molecular target: T1, Stimulator of interferon genes protein; assay: Activation of STING in human THP1-Dual cells assessed as increase in IP-10 secretion at 0.01 to 10 uM measured after 24 hrs by ELISA; format: cell-based; settings: filed as activator, dose 0.01-10 µM
Summary of the method: (§1)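 THP1-Dual cells seeded at 10⁵ cells/well and treated for 24 h. Human IP-10 and IFN-β in supernatant quantified by ELISA kits. Concentration (pg/mL) derived from a standard curve.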

Homo sapiens [5] = species: Homo sapiens; assay: Binding affinity to human STING 293Q mutant assessed as thermal stability by measuring melting temperature […] differential scanning fluorimetry (reference value: 46.25 degreeC); settings: filed as activator
Summary of the method: (§2)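 Thermal shift by DSF: 5 μM STING protein, 50 μM compound and 10× SYPRO Orange in 10 mM HEPES pH 7.5, 150 mM NaCl. Samples heated from 30 to 80 °C at 0.5 °C/min. Tm taken as the temperature of median fluorescence between onset and maximum; n = 3.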

[6] = molecular target: T1, Stimulator of interferon genes protein; assay: Activation of STING in human THP1-Dual cells assessed as induction of NF-KB signaling at 0.005 to 10 uM measured after 24 hrs by Quanti-Blue reagent based assay; format: cell-based; settings: filed as activator, dose 0.005-10 µM
Summary of the method: (§3)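 THP1-Dual cells (1 × 10⁵/well) treated for 24 h. Supernatant (20 μL) incubated 1 h at 37 °C with QUANTI-Blue, then absorbance read at 650 nm. Fold change calculated relative to vehicle control.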

[7] = tested on: Stimulator of interferon genes protein (Homo sapiens), Q86WV6 [R71H,G230A,R293Q]; assay: Binding affinity to human STING HAQ mutant assessed as thermal stability by measuring melting temperature […] differential scanning fluorimetry (reference value: 37.25 degreeC); settings: filed as activator
Summary of the method: as §2

[8] = tested on: Stimulator of interferon genes protein (Homo sapiens), Q86WV6 [UNDEFINED MUTATION]; assay: Binding affinity to human STING R232 mutant assessed as thermal stability by measuring melting temperature […] differential scanning fluorimetry (reference value: 38.75 degreeC); settings: filed as activator
Summary of the method: as §2

Homo sapiens [9] = species: Homo sapiens; assay: Binding affinity to human STING H232 mutant assessed as thermal stability by measuring melting temperature […] differential scanning fluorimetry (reference value: 39.5 degreeC); settings: filed as activator
Summary of the method: as §2

[10] = molecular target: T1, Stimulator of interferon genes protein; assay: Activation of human STING (139 to 379 residues) expressed in THP1-Blue ISG cells at 10 uM incubated for 24 hrs by quanti-blue SEAP reporter gene assay relative to control; format: cell-based; settings: filed as activator
Summary of the method: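 THP1-Blue-ISG cells (1 × 10⁵/well) treated for 24 h; single-concentration screen at 10 μM. SEAP ISG reporter in 20 μL supernatant read with QUANTI-Blue at 650 nm. Activation given as fold over control, averaging at least two experiments.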

Mus musculus = species: Mus musculus; assay: Binding affinity to mouse STING mR231 mutant assessed as thermal stability by measuring melting temperature […] differential scanning fluorimetry (reference value: 42 degreeC); settings: filed as activator
Summary of the method: as §2

[11] = molecular target: T1, Stimulator of interferon genes protein; assay: Activation of STING in human THP1-Dual cells assessed as increase in IFNbeta secretion at 10 uM measured after 24 hrs by ELISA; format: cell-based; settings: filed as activator
Summary of the method: as §1

[12] = molecular target: T1, Stimulator of interferon genes protein; assay: Activation of STING in human THP1-Dual cells assessed as increase in TBK1/IRF3 phosphorylation measured after 4 hrs by Western blot analysis; format: cell-based; settings: filed as activator, dose 3.3-30 µM
Summary of the method: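 THP1-Dual cells (8 × 10⁵/well) treated at 3.3, 10 and 30 μM for 4 h, then lysed in SDS sample buffer and boiled. Lysates run on 10% SDS-PAGE and transferred to nitrocellulose. Blots probed for TBK1, phospho-TBK1 Ser172, IRF3, phospho-IRF3 Ser396 and GAPDH, with HRP secondaries and ECL detection.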

[13] = Solubility of the compound; format: physicochemical
[14] = molecular target: T1, Stimulator of interferon genes protein; assay: Activation of STING in human THP1-Dual cells assessed as induction of ISG signaling at 0.005 to 10 uM measured after 24 hrs by Quanti-Blue reagent based assay; format: cell-based; settings: filed as activator, dose 0.005-10 µM
Summary of the method: as §3

4T1 = assay: Antitumor activity against mouse 4T1 cells […] in orthotopic BALB/c mouse assessed as tumor regression at 10 mg/kg, iv administered on day 1,4 and 7 post inoculation; format: functional, organism-based; settings: time 7.0 day
Summary of the method: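 BALB/c mice bearing orthotopic 4T1 tumors (5 × 10⁵ cells in the breast fat pad; n = 5) dosed iv at 10 mg/kg on days 1, 4 and 7 once tumors reached about 50–100 mm³. Tumor volume calculated as (a × b²)/2 and, with body weight, measured twice weekly.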

T1 sequence (Q86WV6 whole entry): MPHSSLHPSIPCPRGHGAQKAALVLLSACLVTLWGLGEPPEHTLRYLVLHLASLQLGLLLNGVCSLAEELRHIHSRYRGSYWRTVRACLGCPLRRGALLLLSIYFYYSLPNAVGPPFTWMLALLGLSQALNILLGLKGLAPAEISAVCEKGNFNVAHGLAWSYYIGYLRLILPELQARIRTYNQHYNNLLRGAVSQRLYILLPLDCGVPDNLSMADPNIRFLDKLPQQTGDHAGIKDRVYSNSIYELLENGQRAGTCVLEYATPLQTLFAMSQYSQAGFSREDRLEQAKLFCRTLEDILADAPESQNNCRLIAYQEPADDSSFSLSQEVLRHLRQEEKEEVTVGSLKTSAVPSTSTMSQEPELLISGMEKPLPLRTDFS
Chain of Stimulator of interferon genes protein (Homo sapiens, UniProt Q86WV6, G230A/R293Q/R71H) (Q86WV6 whole entry R71H/G230A/R293Q): as the sequence (Q86WV6 whole entry) above, with R71H, G230A, R293Q counted along it
Chain of Stimulator of interferon genes protein (Homo sapiens), Q86WV6 [R71H,G230A,R293Q] (Q86WV6 whole entry R71H/G230A/R293Q): as the sequence (Q86WV6 whole entry) above, with R71H, G230A, R293Q counted along it
Chain of Stimulator of interferon genes protein (Homo sapiens), Q86WV6 [UNDEFINED MUTATION] (Q86WV6 whole entry, looked up, change not shown): as the sequence (Q86WV6 whole entry) above

SMILES: Cc1ccc2c(=O)c3cccc(CC(=O)O)c3oc2c1C
- inhibition (CT26): Active

- EC50 [1]: 24 µM
- EC50 [2]: 8.3 µM
SMILES: COc1cc2cc(C(=O)CCC(=O)O)sc2cc1OC

- fold change (FC) [3]: 8.11
- Activity [4]: Active
- Tm (Homo sapiens [5]): 49 °C
- Activity [6]: Active
- Tm [7]: 48.8 °C
- Tm [8]: 48.5 °C
- Tm (Homo sapiens [9]): 50.2 °C
- fold change (FC) [10]: 26
- Tm (Mus musculus): 55.5 °C
- Activity [11]: Active
- Activity [12]: Dose-Dependent Effect
- solubility [13]: 3230 µg/mL
- Activity [14]: Active
SMILES: CCn1nc(C)cc1C(=O)/N=c1\[nH]c2cc(C(N)=O)cc(OC)c2n1C/C=C/Cn1/c(=N/C(=O)c2cc(C)nn2CC)[nH]c2cc(C(N)=O)cc(OCCCN3CCOCC3)c21.Cl.Cl.Cl
- Activity (4T1): Active
